The results in this text go back to ChEMBL document CHEMBL2157987, “Benzimidazole bearing oxadiazole and triazolo-thiadiazoles nucleus: design and synthesis as anticancer agents” (2012).

The test system of one test is K562. Kind of test: Cytotoxicity against human K562 cells assessed as cell growth at 10 uM after 48 hrs by SRB assay. The note with it: K562, 48 h, read-out: Activity. The format is functional. An outline of the steps: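 NCI single-dose screen at 10 µM. Cells were incubated 48 h and the end point was read by sulforhodamine B protein staining. Results are given as percent growth of treated cells relative to untreated controls. Growth of 32% or less was counted as active.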

A further test relates to UO-31. Kind of test: Cytotoxicity against human UO31 cells assessed as cell growth at 10 uM after 48 hrs by SRB assay. Type of test: functional. The note with it: UO-31, 48 h, read-out: Activity. An outline of the steps: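 This was a single-concentration screen on UO-31 in RPMI 1640 with 5% FBS. Compound went on 24 h after plating, with 48 h exposure at 37 °C. End point was sulforhodamine B protein staining read at 515 nm. Results are percent growth of treated cells relative to untreated controls and time-zero plates.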

Structures are written as SMILES.

Regarding `O=C(CCc1nnc(/C=C/c2ccccc2)o1)c1nc2ccccc2[nH]1`, in the test with K562, the growth at 10 µM came to 24.6%.
Regarding `O=C(CCc1nnc(-c2cc(O)c(O)c(O)c2)o1)c1nc2ccccc2[nH]1`, the growth at 10 µM with UO-31 was 62.2%.
`O=C(CCc1nnc2sc(-c3cc(O)c(O)c(O)c3)nn12)c1nc2ccccc2[nH]1`: the growth at 10 µM with K562 is 8.3%.
In the case of `Nc1cc(Br)c(-c2nn3c(CCC(=O)c4nc5ccccc5[nH]4)nnc3s2)c(Br)c1`, the growth at 10 µM in the test with K562 stood at 7.05%.
`O=C(CCc1nnc2sc(/C=C/c3ccccc3)nn12)c1nc2ccccc2[nH]1`: the growth at 10 µM with K562 worked out at 2.17%.
